Experimental data taken from ChEMBL document CHEMBL1151925, “Design and synthesis of enediyne-peptide conjugates and their inhibiting activity against chymotrypsin” (Bioorg Med Chem, 2009).
Active and inactive are the calls of the source. The rule behind the calls is not given here.

What was measured:
[1] = Inhibition of alpha-chymotrypsin assessed as decrease in proteolysis of BSA at 80 uM to 320 uM by Lowry method
Outline: (§1)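 BSA (1 mg/ml stock) in 0.01 M phosphate buffer digested with chymotrypsin (1 mg/ml solution) at 38 °C for a set time, free enzyme or enzyme preincubated with inhibitor at three concentrations. Undigested BSA precipitated with 4% trichloroacetic acid and removed by centrifugation. Hydrolysed products in the supernatant quantified by Lowry method and compared with the uninhibited control.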

[2] = Inhibition of alpha-chymotrypsin assessed as decrease in proteolysis of BSA at 1 mg/ml after 60 mins by SDS-PAGE
Outline: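 Chymotrypsin digestion of BSA (1 mg/ml stock) in 0.01 M phosphate buffer at 38 °C, with free enzyme or enzyme preincubated with inhibitor. Digestion fragments resolved by SDS–PAGE with Coomassie Brilliant Blue staining. Loss of the intact BSA band and appearance of hydrolysed fragments were scored.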

[3] = Inhibition of alpha-chymotrypsin by Lineweaver-Burke plot analysis
Outline: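 Chymotrypsin kinetics followed by UV-vis using N-benzoyl tyrosine ethyl ester substrate at 169–340 µM in 80 mM Tris HCl, pH 7.8, with CaCl2. Inhibitor varied across several concentrations. Reciprocal initial rate plotted against reciprocal substrate concentration (Lineweaver–Burk) to assign inhibition type and derive Ki.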

[4] = Inhibition of alpha-chymotrypsin assessed as decrease in proteolysis of BSA at 4.6 uM to 7.7 uM by Lowry method; outline: as §1
[5] = Inhibition of alpha-chymotrypsin assessed as decrease in proteolysis of BSA at 93 uM to 372 uM by Lowry method; outline: as §1
[6] = Inhibition of alpha-chymotrypsin assessed as decrease in proteolysis of BSA at 10.23 uM to 40.9 uM by Lowry method; outline: as §1
[7] = Inhibition of alpha-chymotrypsin assessed as decrease in proteolysis of BSA at 5.9 uM to 35 uM by Lowry method; outline: as §1
[8] = Inhibition of alpha-chymotrypsin assessed as decrease in proteolysis of BSA at 8.5 uM to 34 uM by Lowry method; outline: as §1

SMILES | Activity [2] | Ki [3] [µM] | also measured
CC(C)(C)OC(=O)N[C@@H](Cc1ccccc1)C(=O)N1CCc2ccccc2C1 | inactive |  | Activity [1]: inactive
CC(C)(C)OC(=O)N[C@@H](Cc1ccccc1)C(=O)OCC(=O)N1CCCCC1 | inactive |  | Activity [5]: inactive

Second part, led by results:

Activity [2] | Ki [3] [µM] | SMILES | also measured
Active | 3 | CC(C)(C)OC(=O)N[C@@H](Cc1ccccc1)C(=O)N1CC#Cc2ccccc2C#CCC1 | Activity [4]: Active
Active |  | CC(C)(C)OC(=O)N[C@@H](Cc1ccccc1)C(=O)OCC(=O)N1CC#C/C=C\C#CCC1 | Activity [6]: Active
Active | 30 | CC(C)(C)OC(=O)N[C@@H](Cc1ccccc1)C(=O)OCC(=O)N1CC#Cc2ccccc2C#CCC1 | Activity [7]: Active
Active | 12 | C[C@H](NC(=O)OC(C)(C)C)C(=O)N[C@@H](Cc1ccccc1)C(=O)NCCC#Cc1ccccc1C#CC=O | Activity [8]: Active
